Measurements from ChEMBL document CHEMBL4382240, “Discovery of novel 2,5-dihydroxyterephthalamide derivatives as multifunctional agents for the treatment of Alzheimer's disease” (Bioorg Med Chem, 2018).
Active and inactive are the calls of the source. The rule behind the calls is not given here.

How the values were obtained:
Butyrylcholinesterase = Butyrylcholinesterase (Rattus norvegicus, UniProt Q9JKC1); experiment: Inhibition of rat serum BuChE using butyrylthiocholine iodide as substrate after 15 mins by Ellman's method; format: ADME
[1] = Antioxidant activity assessed as trolox equivalent of APPH-induced radical scavenging activity at 5 uM preincubated for 15 mins followed by AAPH addition measured every minute for 90 mins by ORAC fluorescein assay; format: functional
In short: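 ORAC-FL in 75 mM phosphate buffer, pH 7.4. Fluorescein (150 nM final) and sample (tested at 1–10 µM) incubated 15 min at 37 °C. AAPH (12 mM final) then added, and fluorescence (ex 485/em 535 nm) read every minute for 90 min. Trolox standard 1–8 µM; result expressed as µM Trolox equivalent per µM compound. Duplicate wells; three independent experiments.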

[2] = target: Acetylcholinesterase (Electrophorus electricus) (UniProt O42275); experiment: Mixed-type inhibition of electric eel AChE at 2.5 to 10 uM preincubated for 15 mins followed by varying levels of acetylthiocholine iodide substrate addition by Lineweaver-Burk plot analysis
[3] = Metal chelating activity assessed as compound-Al3+ complex formation at 37.5 uM after 30 mins by UV spectrometry method
In short: (§1)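 Compound and metal salt (CuCl2, ZnCl2, FeSO4 or AlCl3), each 37.5 µM final in methanol, incubated 30 min at room temperature. UV-vis spectra recorded from 200 to 600 nm and compared with the compound alone.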

[4] = Metal chelating activity assessed as compound-Zn2+ complex formation at 37.5 uM after 30 mins by UV spectrometry method; in short: as §1
[5] = target: Amyloid-beta precursor protein (Homo sapiens, UniProt P05067); experiment: Inhibition of human amyloid beta (1 to 42) self-induced aggregation after 24 hrs by Thioflavin T based fluorometric assay
In short: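 Self-induced Aβ1-42 aggregation (25 µM peptide) in phosphate buffer, pH 7.4, for 24 h at 37 °C with varying compound concentrations. Aggregation read by ThT fluorescence (5 µM ThT, glycine-NaOH pH 8.5).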

[6] = Effective permeability of the compound in PBS/EtOH at 100 ug/ml after 18 hrs by PAMPA; format: ADME; conditions: read-out: Peff
[7] = Cytotoxicity against […] cells assessed as decrease in cell viability up to 10 uM measured after 24 hrs by MTT assay; format: cell-based
In short: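 BV-2 cells grown 24 h, then treated with compound (0.5, 2.5, 10.0 µM) for 30 min, with or without LPS (1.0 µg/mL), for a further 24 h. MTT (5 mg/mL) added for 4 h, formazan dissolved in DMSO, A490 read. Viability given as percent of untreated cells. Triplicate wells; three independent experiments.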

[8] = Anti-inflammatory activity in […] cells assessed as inhibition of LPS-stimulated NO release at 2.5 uM preincubated for 30 mins followed by LPS stimulation and measured after 24 hrs by Griess reagent based assay relative to control; format: functional; conditions: BV-2
In short: (§2)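 BV-2 cells cultured 24 h in DMEM (10% FBS, glutamine, pyruvate, pen/strep) at 37 °C, 5% CO2. Compound (DMSO stock diluted in PBS) added 30 min before LPS (1.0 µg/mL), then 24 h. Nitrite in supernatant measured by Griess reagent for 10 min at room temperature, A540, against a NaNO2 standard curve. Triplicate wells; mean ± SD of three independent experiments.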

[9] = Anti-inflammatory activity in […] cells assessed as inhibition of LPS-stimulated NO release at 10 uM preincubated for 30 mins followed by LPS stimulation and measured after 24 hrs by Griess reagent based assay relative to control; format: functional; conditions: BV-2; in short: as §2
[10] = Anti-inflammatory activity in […] cells assessed as inhibition of LPS-stimulated TNFalpha release at 10 uM preincubated for 30 mins followed by LPS stimulation and measured after 24 hrs by ELISA relative to control; format: functional; conditions: BV-2
In short: (§3)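 Confluent BV-2 cells in DMEM preincubated 30 min with compound, tested over 0.5–10 µM, then stimulated with LPS (1.0 µg/mL) for 24 h. Released TNF-α measured by ELISA following kit instructions. Triplicate wells; mean ± SD of three independent experiments.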

Homo sapiens = species: Homo sapiens; experiment: Anti-inflammatory activity in […] cells assessed as inhibition of LPS-stimulated TNFalpha release at 0.5 uM preincubated for 30 mins followed by LPS stimulation and measured after 24 hrs by ELISA; format: functional, cell-based; in short: as §3

Amyloid-beta precursor protein, sequence (P05067 whole entry): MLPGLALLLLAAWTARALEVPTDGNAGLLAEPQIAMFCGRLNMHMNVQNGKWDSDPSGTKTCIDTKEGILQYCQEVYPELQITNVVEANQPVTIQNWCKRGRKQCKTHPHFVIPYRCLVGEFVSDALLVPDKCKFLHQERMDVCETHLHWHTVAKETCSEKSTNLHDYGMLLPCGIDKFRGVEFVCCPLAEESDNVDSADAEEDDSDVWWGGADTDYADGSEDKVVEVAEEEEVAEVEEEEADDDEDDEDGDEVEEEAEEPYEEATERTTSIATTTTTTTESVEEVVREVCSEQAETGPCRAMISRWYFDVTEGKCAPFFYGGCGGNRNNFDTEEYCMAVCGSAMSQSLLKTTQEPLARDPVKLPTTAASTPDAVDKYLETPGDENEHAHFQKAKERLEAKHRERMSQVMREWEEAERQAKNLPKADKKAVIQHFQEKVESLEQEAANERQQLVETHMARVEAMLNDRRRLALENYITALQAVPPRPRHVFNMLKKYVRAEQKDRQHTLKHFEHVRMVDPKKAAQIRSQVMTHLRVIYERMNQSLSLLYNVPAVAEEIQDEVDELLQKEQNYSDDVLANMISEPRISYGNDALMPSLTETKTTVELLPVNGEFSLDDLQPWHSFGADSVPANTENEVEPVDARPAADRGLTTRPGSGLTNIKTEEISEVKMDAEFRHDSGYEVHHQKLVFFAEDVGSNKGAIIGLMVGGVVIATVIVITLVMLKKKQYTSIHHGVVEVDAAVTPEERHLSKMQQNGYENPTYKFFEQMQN
Butyrylcholinesterase, sequence (Q9JKC1 whole entry): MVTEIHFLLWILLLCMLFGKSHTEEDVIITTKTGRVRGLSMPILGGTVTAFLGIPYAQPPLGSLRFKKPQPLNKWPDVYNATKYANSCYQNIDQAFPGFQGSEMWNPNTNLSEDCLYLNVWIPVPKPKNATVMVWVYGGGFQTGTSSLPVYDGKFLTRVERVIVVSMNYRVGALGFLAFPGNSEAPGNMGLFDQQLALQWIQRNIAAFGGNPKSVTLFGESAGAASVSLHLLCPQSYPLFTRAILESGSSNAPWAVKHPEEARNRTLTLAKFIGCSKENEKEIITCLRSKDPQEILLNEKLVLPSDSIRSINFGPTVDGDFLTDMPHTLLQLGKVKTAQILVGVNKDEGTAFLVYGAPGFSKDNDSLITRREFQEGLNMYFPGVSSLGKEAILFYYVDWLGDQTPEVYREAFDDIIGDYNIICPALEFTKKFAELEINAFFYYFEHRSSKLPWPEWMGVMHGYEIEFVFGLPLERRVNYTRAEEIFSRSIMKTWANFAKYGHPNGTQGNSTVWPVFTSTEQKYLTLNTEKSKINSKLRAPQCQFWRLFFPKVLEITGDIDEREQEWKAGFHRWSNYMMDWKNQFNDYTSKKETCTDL
Acetylcholinesterase (Electrophorus electricus), sequence (O42275 24-633 limits assumed): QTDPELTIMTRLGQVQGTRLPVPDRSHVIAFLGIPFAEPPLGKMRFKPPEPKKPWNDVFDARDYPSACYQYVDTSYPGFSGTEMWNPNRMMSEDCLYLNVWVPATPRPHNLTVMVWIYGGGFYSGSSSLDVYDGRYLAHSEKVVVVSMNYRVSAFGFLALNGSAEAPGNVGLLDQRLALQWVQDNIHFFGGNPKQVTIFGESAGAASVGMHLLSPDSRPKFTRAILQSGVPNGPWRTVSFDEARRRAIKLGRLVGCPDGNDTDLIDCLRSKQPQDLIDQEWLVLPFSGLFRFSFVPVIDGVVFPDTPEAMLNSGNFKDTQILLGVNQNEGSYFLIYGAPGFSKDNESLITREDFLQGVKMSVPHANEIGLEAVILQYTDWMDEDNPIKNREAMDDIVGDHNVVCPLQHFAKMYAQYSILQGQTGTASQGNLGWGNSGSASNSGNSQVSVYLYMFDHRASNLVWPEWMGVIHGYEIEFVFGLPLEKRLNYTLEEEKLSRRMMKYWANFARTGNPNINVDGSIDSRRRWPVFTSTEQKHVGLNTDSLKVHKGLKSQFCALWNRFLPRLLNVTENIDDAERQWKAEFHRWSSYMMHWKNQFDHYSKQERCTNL

CCN(CCCCNC(=O)c1cc(O)c(C(=O)NCCCCN(CC)Cc2ccccc2OC)cc1O)Cc1ccccc1OC
IC50 (Butyrylcholinesterase): > 100 µM
Activity [1]: 0.97 equiv
inhibition [2]: Active
Activity [3]: Active
Activity [4]: inactive
IC50 [5]: 3.05 µM
Papp at 18 h, 100 ug/ml [6]: 4.45 ×10⁻⁶ cm/s
Activity [7]: Non-Toxic
inhibition at 2.5 µM [8]: 30%
inhibition at 10 µM [9]: 58.3%
inhibition at 10 µM [10]: 55.3%
inhibition (Homo sapiens): inactive
